Publication PMC4455950 (Journal of the American Chemical Society, 2008)
Entries after “also recorded” stand apart in the source; their conditions may differ. Where two headings read alike, the source gives them in different places.

Assays:
[1] = molecular target: T1, mCD1d:Ig fusion protein (dimeric CD1d) (Mus musculus, UniProt P11609); experiment: Competitive binding assay on microarray; conditions: for binding with CD1d stronger than α-GalCer: relative to α-GalCer
T1 sequence (P11609 22-305 limits assumed): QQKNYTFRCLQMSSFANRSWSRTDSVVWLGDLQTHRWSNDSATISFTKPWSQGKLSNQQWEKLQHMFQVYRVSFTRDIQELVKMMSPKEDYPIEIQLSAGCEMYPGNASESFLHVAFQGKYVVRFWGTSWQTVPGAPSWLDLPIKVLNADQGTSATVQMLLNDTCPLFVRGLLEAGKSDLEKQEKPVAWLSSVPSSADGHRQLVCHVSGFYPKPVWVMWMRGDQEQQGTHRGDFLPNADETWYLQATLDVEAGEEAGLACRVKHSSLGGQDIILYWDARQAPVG
T1 sequence (P01887 21-119 partner): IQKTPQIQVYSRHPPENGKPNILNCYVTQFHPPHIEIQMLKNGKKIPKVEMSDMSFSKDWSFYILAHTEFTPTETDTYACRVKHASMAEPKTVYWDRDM
How it was run: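 Glass slides carry a covalently attached amine-linked α-GalCer analogue printed at 100 μM. Test compound (400 to 0.1 μM, 1.0% DMSO) is preincubated with dimeric mCD1d:Ig (500 nM) for 5–8 h. Mixture goes on slides 1 h at room temperature, humidified. Detection uses precomplexed biotinylated rat anti-mCD1d (20 μg/mL) plus Cy3-streptavidin (10 μg/mL), 1 h, then a 595 nm scan. Ki is fitted to a competitive surface-binding equation.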

[2] = tested on: human Vα24+ NKT cell line cocultured with Hela cells transfected with human CD1d; experiment: Cytokine secretion assay using human NKT cell lines; type: cell-based; conditions: for IFN-γ secretion normalized to α-GalCer / IL-4 secretion normalized to α-GalCer: 10 ng/mL glycolipid, 24 h, ELISA, relative to α-GalCer = 1.00; for IFN-γ/IL-4 ratio: IFN-γ ratio/IL-4 ratio, normalized to α-GalCer
How it was run: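 Vα24+ NKT lines come from bead-isolated leukopak T cells. They were expanded 10 days on irradiated (3000 rads) CD14-derived immature DCs with 100 ng/mL α-GalCer and 10 IU/mL IL-2. Assay: 20 000 NKT cells plus 2 × 10^4 irradiated (10 000 rads) human CD1d-transfected HeLa cells, 10 ng/mL test compound, 24 h. Supernatant IFN-γ or IL-4 by ELISA, normalised to α-GalCer; triplicate, mean ± SD.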

CD1d [3] = conditions: read-out: dissociation constant from IEF; cited from earlier work
CD1d [4] = conditions: read-out: dissociation constant from ITC; cited from earlier work

| SMILES | binding to CD1d (in words) [1] | binding with CD1d stronger than α-GalCer [1] | binding enhancement compared with parent compound 13 ([1]; relative to compound 13) | Ki [1] [µM] | Ki versus KD,surf (fold) ([1]; solution Ki compared with KD,surf of surface α-GalCer) | IFN-γ production (in words) [2] | IFN-γ secretion normalized to α-GalCer [2] | IL-4 secretion normalized to α-GalCer [2] | IFN-γ/IL-4 ratio [2] | Kd (CD1d [3]) [µM] | Kd (CD1d [4]) [µM] |
| --- | --- | --- | --- | --- | --- | --- | --- | --- | --- | --- | --- |
| CCCCCCCCCCCCCC[C@@H](O)[C@@H](O)[C@H](CO[C@H]1O[C@H](CO)[C@H](O)[C@H](O)[C@H]1O)NC(=O)CCCCCCCc1ccc(C(F)(F)F)cc1 [Compound 20] |  |  |  |  |  |  | 1.43 ± 0.07 | 0.76 ± 0.08 | 1.88 ± 0.08 |  |  |
| CCCCCCCCCCCCCCCCCCCCCCCCCC(=O)N[C@@H](CO[C@H]1O[C@H](CO)[C@H](O)[C@H](O)[C@H]1O)[C@H](O)[C@H](O)CCCCCCCCCCCCCC [α-GalCer, α-galactosylceramide, reference compound] |  |  |  | 16 ± 2.1 | 30–140 fold |  | 1.00 | 1.00 | 1.00 | 5.9 | 9.7 |
| CCCCCCCCCCCCCC[C@@H](O)[C@@H](O)[C@H](CO[C@H]1O[C@H](CO)[C@H](O)[C@H](O)[C@H]1O)NC(=O)CCCCCCCc1ccc(OC)cc1 [Compound 19] |  |  |  |  |  | highest IFN-γ cytokine production | 2.25 ± 0.06 | 0.79 ± 0.06 | 2.85 ± 0.10 |  |  |

Further lines, with some results ahead:

| binding to CD1d (in words) [1] | binding with CD1d stronger than α-GalCer [1] | binding enhancement compared with parent compound 13 ([1]; relative to compound 13) | Ki [1] [µM] | Ki versus KD,surf (fold) ([1]; solution Ki compared with KD,surf of surface α-GalCer) | SMILES | IFN-γ production (in words) [2] | IFN-γ secretion normalized to α-GalCer [2] | IL-4 secretion normalized to α-GalCer [2] | IFN-γ/IL-4 ratio [2] | Kd (CD1d [3]) [µM] | Kd (CD1d [4]) [µM] |
| --- | --- | --- | --- | --- | --- | --- | --- | --- | --- | --- | --- |
| lower binding activity |  |  |  |  | CCCCCCCCCCCCCC[C@@H](O)[C@@H](O)[C@H](CO[C@H]1O[C@H](CO)[C@H](O)[C@H](O)[C@H]1O)NC(=O)CCCCCCCCCCc1ccc(-c2ccccc2)cc1 [Compound 25] | less IFN-γ production | 0.33 ± 0.001 | 0.61 ± 0.06 | 0.55 ± 0.04 |  |  |
|  | approximately 1 order of magnitude |  |  |  | CCCCCCCCCCCCCCC(O)C(O)C(COC1OC(CO)C(O)C(O)C1O)NC(=O)CCCCCCCc1ccccc1 (centres unmarked) [Compound 13] |  | 1.80 ± 0.15 | 0.87 ± 0.27 | 2.07 ± 0.26 |  |  |
|  | 2 order of magnitude | approximately 1 order of magnitude |  |  | CCCCCCCCCCCCCCC(O)C(O)C(COC1OC(CO)C(O)C(O)C1O)NC(=O)CCCCCCCc1ccc(F)cc1 (centres unmarked) [Compound 18] | highest IFN-γ cytokine production; also recorded: highest IFN-γ secretion | 2.39 ± 0.13 | 0.80 ± 0.09 | 3.00 ± 0.16 |  |  |
